Experimental data taken from ChEMBL document CHEMBL4330170, “Acidiphilamides A-E, Modified Peptides as Autophagy Inhibitors from an Acidophilic Actinobacterium, Streptacidiphilus rugosus” (J Nat Prod, 2019).
Calls of active or inactive are those of the source. The rule behind the calls is not given here. Non-standard residues stand in square brackets, D forms with d. Residues, ends and D or L forms follow the SMILES beside them. *: point of attachment. Phe(ol) = N[C@H](CO)Cc1ccccc1; Isovaleryl = CC(C)CC(=O)*; Propionyl = CCC(=O)*; Butyryl = CCCC(=O)*

Assays:
HeLa [1] = experiment: Inhibition of autophagic flux in human HeLa cells assessed as increase in LC3-2 level at 100 to 200 uM after 4 to 12 hrs by immunoblot analysis; type: functional, cell-based
In short: (§1)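 HeLa cells grown in DMEM with 10% FBS, 2 mM glutamine and penicillin/streptomycin, preincubated overnight, then exposed to compound at the indicated final concentrations for 4, 8 or 12 h. Whole-cell RIPA lysates run on SDS-PAGE, transferred to PVDF, blocked in 5% nonfat milk, probed with anti-LC3, anti-SQSTM1, anti-Ub, anti-α3 or anti-β-actin, HRP secondary, ECL detection.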

HeLa [2] = experiment: Inhibition of autophagic flux in human HeLa cells assessed as increase in LC3-2 level after 4 to 12 hrs by immunoblot analysis; type: functional, cell-based; in short: as §1
HeLa [3] = experiment: Effect on p62/SQSTM1 protein expression in human HeLa cells at 100 to 200 uM after 4 to 12 hrs by immunoblot analysis; type: functional, cell-based; in short: as §1
[4] = target: 26S proteasome (Homo sapiens) (UniProt Q99460+P49721+P20618+P28074+P28062+P28065+P28072+O00487+P25786+P25787+P25788+P25789+P28066+P60900+O14818+Q8TAA3+P40306+A5LHX3+P49720+P28070+Q99436+Q16186+P35998+P62191+P43686+P62333+P17980+P62195+Q13200+O43242+O00232+O00231+Q15008+P51665+Q9UNM6+P55036+P48556+P60896); experiment: Inhibition of human 26S proteasome using suc-LLVY-AMC as substrate up to 40 mins by fluorescence assay; type: protein-complex assay
In short: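 Purified human 26S proteasomes incubated with compound and fluorogenic substrate suc-LLVY-AMC. Substrate hydrolysis followed as AMC fluorescence (RFU) over time.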

HeLa [5] = experiment: Effect on polyubiquitin conjugate protein expression in human HeLa cells at 100 to 200 uM after 4 to 12 hrs by immunoblot analysis; type: functional, cell-based; in short: as §1
HeLa [6] = experiment: Effect on proteasome subunit alpha-3 protein expression in human HeLa cells at 100 to 200 uM after 4 to 12 hrs by immunoblot analysis; type: functional, cell-based; in short: as §1
HeLa [7] = experiment: Inhibition of autophagic flux in human HeLa cells assessed as reduction in autolysosome formation by measuring increase in LC3-2 level at 200 uM after 8 hrs in presence of BafA1 by immunoblot analysis; type: functional, cell-based
In short: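 HeLa cells grown in normal DMEM to >90% confluence, washed with PBS, then cotreated for 8 h with compound (200 μM) plus bafilomycin A1 (100 nM) in DMEM, or under amino acid depletion in EBSS. Whole-cell RIPA lysates immunoblotted (SDS-PAGE, PVDF, milk block, HRP secondary, ECL); β-actin loading control.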

HeLa [8] = experiment: Inhibition of autophagic flux in human HeLa cells assessed as DQ-BSA quenching at 200 uM after 4 hrs by DAPI staining based fluorescence microscopic method; type: functional, cell-based
In short: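 HeLa cells on glass coverslips loaded with self-quenching BODIPY–BSA (DQ-BSA, 10 μg/mL) for 1 h, PBS-washed, then exposed to DMSO, EBSS or compound (200 μM) for 4 h. Fixed in 4% paraformaldehyde/PBS 15 min, mounted with DAPI-containing medium. Dequenched DQ-BSA puncta in autolysosomes imaged by fluorescence microscopy.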

HeLa [9] = experiment: Inhibition of autophagic flux in human HeLa cells assessed as increase in LC3-2 level at 100 to 200 uM after 4 to 12 hrs by immunoblot analysis

CCC(=O)N[C@@H](Cc1ccc(O)cc1)C(=O)N[C@H](C(=O)N[C@H](CO)Cc1ccccc1)[C@@H](C)CC (Propionyl-Tyr-Ile-[Phe(ol)])
LC3-II increase (active/not active) (HeLa [1]): inactive

CC[C@H](C)[C@H](NC(=O)[C@H](Cc1ccc(O)cc1)NC(=O)CC(C)C)C(=O)N[C@H](CO)CCSC
LC3-II increase (active/not active) (HeLa [1]): inactive

CC(C)CC(=O)N[C@@H](Cc1ccccc1)C(=O)N[C@H](C(=O)N[C@H](CO)Cc1ccccc1)C(C)C (Isovaleryl-Phe-Val-[Phe(ol)])
inhibition (HeLa [2]): Dose-dependent effect | Activity (HeLa [3]): inactive | inhibition [4]: inactive | Activity (HeLa [5]): inactive | Activity (HeLa [6]): inactive | inhibition (HeLa [7]): inactive | inhibition (HeLa [8]): Active | inhibition (HeLa [9]): Active

CCCC(=O)N[C@@H](Cc1ccccc1)C(=O)N[C@H](C(=O)N[C@H](CO)Cc1ccccc1)[C@@H](C)CC (Butyryl-Phe-Ile-[Phe(ol)])
inhibition (HeLa [2]): Dose-dependent effect | Activity (HeLa [3]): inactive | inhibition [4]: inactive | Activity (HeLa [5]): inactive | Activity (HeLa [6]): inactive | inhibition (HeLa [7]): inactive | inhibition (HeLa [8]): Active | inhibition (HeLa [9]): Active

CC[C@H](C)[C@H](NC(=O)[C@H](Cc1ccc(O)cc1)NC(=O)CC(C)C)C(=O)N[C@H](CO)Cc1ccccc1 (Isovaleryl-Tyr-Ile-[Phe(ol)])
LC3-II increase (active/not active) (HeLa [1]): inactive

CC(C)CC(=O)N[C@@H](Cc1ccc(O)cc1)C(=O)N[C@H](C(=O)N[C@H](CO)Cc1ccccc1)C(C)C (Isovaleryl-Tyr-Val-[Phe(ol)])
LC3-II increase (active/not active) (HeLa [1]): inactive

CC[C@H](C)[C@H](NC(=O)[C@H](Cc1ccccc1)NC(=O)CC(C)C)C(=O)N[C@H](CO)Cc1ccccc1 (Isovaleryl-Phe-Ile-[Phe(ol)])
LC3-II increase (active/not active) (HeLa [1]): inactive
